Assay results as given in ChEMBL document CHEMBL1147524, “Modified norcantharidins; synthesis, protein phosphatases 1 and 2A inhibition, and anticancer activity” (Bioorg Med Chem Lett, 2004).
pIC50: −log10 of the molar value.

Key:
L1210 = assay: 50% growth inhibition of L1210 (murine leukemia) cell line compared with untreated control cells; assay type: functional; details: Mus musculus
How it was run: (§1)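 MTT assay in cells in logarithmic growth, plated in triplicate at 2,500–3,500 cells/well and grown 24 h before test agent was added (day 0). Cultures at 37 °C, 5% CO₂, in media with 10% foetal bovine serum, penicillin, streptomycin and glutamine. Agents were dissolved in DMSO as 5 mM stocks. Absorbance was read at 540 nm. GI50 was taken from the optical density difference between day 0 and the end of drug exposure.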

[1] = Inhibitory activity against protein phosphatase 2A from human red blood cells
How it was run: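 Purified PP2A (0.3 mU/well) was preincubated 10 min with inhibitor in 50 mM Tris–HCl, pH 7.0, with CaCl₂. The reaction was started with hexapeptide substrate […] (200 μM), run 60 min at room temperature, and stopped with malachite green. A650 was read after 10 min. IC50 came from dose–response curves as the mean of three independent replicates.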

HT-29 = assay: 50% growth inhibition of HT-29 (human colorectal carcinoma) cell line compared with untreated control cells; assay type: functional; how it was run: as §1
G-401 = assay: 50% growth inhibition of G401 (human kidney carcinoma) cell line compared with untreated control cells; assay type: functional; how it was run: as §1
NCI-H460 = assay: 50% growth inhibition of H460 (human lung carcinoma) cell line compared with untreated control cells; assay type: functional; how it was run: as §1
A2780 = assay: 50% growth inhibition of A2780 (Human ovarian carcinoma) cell line compared with untreated control cells; assay type: functional; how it was run: as §1

Row | Compound | GI50 (L1210) [µM] | pIC50 [1] | GI50 (HT-29) [µM] | GI50 (NCI-H460) [µM] | GI50 (A2780) [µM] | GI50 (G-401) [µM]
1 | O=C(OC[C@H]1C[C@@H]2O[C@H]1[C@H]1C(=O)OC(=O)[C@H]12)c1ccccc1 | 49 | 4.89 | 57 | 43 | 30 | 53
2 | N#CC[C@]12C=C[C@H](O1)[C@@H]1C(=O)OC(=O)C12 (stereo not given in full) | > 100 | < 4.00 | > 100 | > 100 | 85 | > 100
3 | C[C@@]12C(=O)OC(=O)[C@]1(C)[C@H]1CC[C@@H]2O1 [CANTHARIDIN] | 15 | 6.22 | 6.4 | 4.3 | 10 | 3.5
4 | O=C(O)c1cccc(NC(=O)C2C(C(=O)O)[C@@H]3C=C[C@H]2O3)c1 (stereo not given in full) | > 100 | 5.15 | > 100 | > 100 | 82 | > 100
5 | CC(=O)NC[C@@]12CC[C@@H](O1)C1C(=O)OC(=O)[C@H]12 (stereo not given in full) | > 100 | < 4.00 | > 100 | > 100 | 95 | > 100
6 | O=C1OC(=O)C2C1[C@@H]1CC[C@H]2O1 (stereo not given in full) | 13 | 6.02 | 33 | 50 | 39 | 35
7 | CN.CNC(=O)C1C(C(=O)O)[C@@H]2C=C[C@H]1O2 (stereo not given in full) | > 100 | < 4.00 | 89 | > 100 | 88 | > 100
8 | CCOC(=O)c1ccc(NC(=O)C2C(C(=O)O)[C@@H]3C=C[C@H]2O3)cc1 (stereo not given in full) | > 100 | 4.68 | > 100 | > 100 | 83 | > 100

More lines, main results first:

Row | GI50 (L1210) [µM] | pIC50 [1] | GI50 (HT-29) [µM] | GI50 (NCI-H460) [µM] | GI50 (A2780) [µM] | Compound | GI50 (G-401) [µM]
9 | > 100 | 5.04 | > 100 | > 100 | 80 | CCOC(=O)c1ccc(NC(=O)C2C(C(=O)O)[C@@H]3CC[C@H]2O3)cc1 (stereo not given in full) | > 100
10 | > 100 | < 4.00 | > 100 | > 100 | 81 | O=C(O)C1C(C(=O)OCc2ccccc2)[C@H]2CC[C@@H]1O2 (single isomer, unassigned) | > 100
11 | > 100 | < 4.00 | > 100 | > 100 | 98 | COC(=O)C1C(C(=O)Nc2ccc(Cl)cc2)[C@H]2CC[C@@H]1O2 (stereo not given in full) | > 100
12 | > 100 | 5.11 | > 100 | > 100 | 90 | COC(=O)c1cccc(NC(=O)C2C(C(=O)O)[C@@H]3CC[C@H]2O3)c1 (stereo not given in full) | > 100
13 | > 100 | < 4.00 | > 100 | > 100 | 98 | CC(=O)NC[C@@]12C=C[C@@H](O1)C1C(=O)OC(=O)[C@H]12 (stereo not given in full) | > 100
14 | > 100 | 4.92 | > 100 | > 100 | 97 | COC(=O)c1cccc(NC(=O)C2C(C(=O)O)[C@@H]3C=C[C@H]2O3)c1 (stereo not given in full) | > 100
15 | 48 | 5.49 | 49 | 41 | 40 | CN(C)C(=O)C1C(C(=O)O)[C@@H]2C=C[C@H]1O2.CNC (stereo not given in full) | 25
